Results: ChEMBL document CHEMBL1255223, “Structure-activity relationship study of first selective inhibitor of excitatory amino acid transporter subtype 1: 2-Amino-4-(4-methoxyphenyl)-7-(naphthalen-1-yl)-5-oxo-5,6,7,8-tetrahydro-4H-chromene-3-carbonitrile (UCPH-101)” (J Med Chem, 2010)
The source made the active and inactive calls. The calls are words filed in the database; no cut-off is given here.

Key:
[1] = biological target: T1, Excitatory amino acid transporter 3 (Homo sapiens) (UniProt P43005); assay: Inhibition of human EAAT3 expressed in HEK293 cells at 300 uM by [3H]D-Asp uptake assay; type: cell-based
T1 sequence (whole entry): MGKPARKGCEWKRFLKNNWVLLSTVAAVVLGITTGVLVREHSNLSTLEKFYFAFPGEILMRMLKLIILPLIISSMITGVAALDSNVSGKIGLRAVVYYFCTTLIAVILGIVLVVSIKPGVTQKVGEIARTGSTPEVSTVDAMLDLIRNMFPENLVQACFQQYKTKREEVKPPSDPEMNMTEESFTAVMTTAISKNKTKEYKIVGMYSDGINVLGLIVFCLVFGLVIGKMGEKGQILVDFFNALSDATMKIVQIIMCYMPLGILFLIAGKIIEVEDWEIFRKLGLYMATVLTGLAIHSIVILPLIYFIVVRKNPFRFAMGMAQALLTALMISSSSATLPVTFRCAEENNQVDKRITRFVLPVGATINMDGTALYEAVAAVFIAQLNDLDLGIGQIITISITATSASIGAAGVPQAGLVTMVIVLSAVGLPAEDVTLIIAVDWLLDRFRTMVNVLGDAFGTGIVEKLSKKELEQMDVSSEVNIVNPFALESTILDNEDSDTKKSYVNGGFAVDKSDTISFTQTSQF
How it was run: (§1)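 [3H]-D-Asp uptake was measured in HEK293 cell lines expressing EAAT2 or EAAT3. Each analogue was tested at the highest concentration possible for it (75, 100, 300 or 1000 μM) to assess inhibitory activity.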

[2] = Terminal half life in Sprague-Dawley rat at 10 mg/kg; type: ADME, organism-based; set-up: dose 10 mg/kg; conditions: in vivo, read-out: beta t1/2
How it was run: (§2)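 Male Sprague-Dawley rats (225 g at arrival) received an oral dose of 10 mg/kg, formulated in 100% PEG400 (5 mL/kg). Three groups (n = 3/group) were sampled at 0.5, 1 and 2 h for cardiac EDTA plasma (under isoflurane) and whole brain homogenized in 70% acetonitrile. UPLC-MS/MS quantitation used an internal standard, with a brain limit of quantification of 10 ng/g.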

[3] = tested on: Brain; assay: Drug level in Sprague-Dawley rat brain at 10 mg/kg; type: ADME, organism-based; set-up: dose 10 mg/kg; conditions: in vivo; how it was run: as §2
[4] = biological target: Excitatory amino acid transporter 2 (Homo sapiens) (UniProt P43004); assay: Inhibition of human EAAT2 expressed in HEK293 cells at 300 uM by [3H]D-Asp uptake assay; type: cell-based; how it was run: as §1
Sequence of Excitatory amino acid transporter 2 (Homo sapiens) (P43004 whole entry): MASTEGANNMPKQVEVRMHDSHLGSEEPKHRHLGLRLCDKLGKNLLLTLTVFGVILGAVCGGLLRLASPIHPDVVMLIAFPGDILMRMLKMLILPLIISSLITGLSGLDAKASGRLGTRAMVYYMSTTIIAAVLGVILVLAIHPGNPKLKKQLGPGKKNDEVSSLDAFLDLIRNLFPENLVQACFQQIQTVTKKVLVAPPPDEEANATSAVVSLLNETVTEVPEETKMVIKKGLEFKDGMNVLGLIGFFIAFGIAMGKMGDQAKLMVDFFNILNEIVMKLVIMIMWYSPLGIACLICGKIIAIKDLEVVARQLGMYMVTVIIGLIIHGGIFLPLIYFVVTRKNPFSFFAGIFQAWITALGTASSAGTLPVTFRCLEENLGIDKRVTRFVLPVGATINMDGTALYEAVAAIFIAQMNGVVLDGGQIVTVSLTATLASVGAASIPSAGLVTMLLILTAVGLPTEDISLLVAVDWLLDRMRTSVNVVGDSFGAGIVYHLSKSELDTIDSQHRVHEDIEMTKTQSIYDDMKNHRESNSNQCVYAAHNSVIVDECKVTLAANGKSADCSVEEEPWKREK

[5] = biological target: Excitatory amino acid transporter 1 (Homo sapiens, UniProt P43003); assay: Inhibition of human EAAT1 expressed in HEK293 cells by [3H]D-Asp uptake assay; type: cell-based; conditions: for pIC50: hek293
Sequence of Excitatory amino acid transporter 1 (P43003 whole entry): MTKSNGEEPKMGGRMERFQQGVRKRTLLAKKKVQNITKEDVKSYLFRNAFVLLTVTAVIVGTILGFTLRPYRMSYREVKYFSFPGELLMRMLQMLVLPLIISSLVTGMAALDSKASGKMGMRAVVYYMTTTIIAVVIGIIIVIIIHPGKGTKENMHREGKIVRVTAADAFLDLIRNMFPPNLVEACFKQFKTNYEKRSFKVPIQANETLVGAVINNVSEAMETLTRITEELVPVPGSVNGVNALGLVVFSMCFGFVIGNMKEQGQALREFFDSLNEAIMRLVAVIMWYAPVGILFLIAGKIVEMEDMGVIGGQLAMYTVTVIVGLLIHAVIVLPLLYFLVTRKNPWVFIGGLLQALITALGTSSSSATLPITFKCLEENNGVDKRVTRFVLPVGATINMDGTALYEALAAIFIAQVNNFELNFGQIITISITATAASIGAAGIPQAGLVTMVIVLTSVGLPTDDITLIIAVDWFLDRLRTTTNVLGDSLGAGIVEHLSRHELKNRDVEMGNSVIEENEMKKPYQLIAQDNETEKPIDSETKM

[6] = biological target: Excitatory amino acid transporter 2 (Homo sapiens) (UniProt P43004); assay: Inhibition of human EAAT2 expressed in HEK293 cells at 100 uM by [3H]D-Asp uptake assay; type: cell-based; how it was run: as §1
[7] = biological target: T1, Excitatory amino acid transporter 3 (Homo sapiens); assay: Inhibition of human EAAT3 expressed in HEK293 cells at 100 uM by [3H]D-Asp uptake assay; type: cell-based; how it was run: as §1
[8] = biological target: T1, Excitatory amino acid transporter 3 (Homo sapiens); assay: Inhibition of human EAAT3 expressed in HEK293 cells at 1000 uM by [3H]D-Asp uptake assay; type: cell-based; how it was run: as §1
[9] = biological target: Excitatory amino acid transporter 2 (Homo sapiens) (UniProt P43004); assay: Inhibition of human EAAT2 expressed in HEK293 cells at 1000 uM by [3H]D-Asp uptake assay; type: cell-based; how it was run: as §1
[10] = biological target: T1, Excitatory amino acid transporter 3 (Homo sapiens); assay: Inhibition of human EAAT3 expressed in HEK293 cells at 75 uM by [3H]D-Asp uptake assay; type: cell-based; how it was run: as §1
[11] = biological target: Excitatory amino acid transporter 2 (Homo sapiens) (UniProt P43004); assay: Inhibition of human EAAT2 expressed in HEK293 cells at 75 uM by [3H]D-Asp uptake assay; type: cell-based; how it was run: as §1

Row | Structure (SMILES) | inhibition [1] | inhibition [4] | IC50 ([5]; read-out: pIC50 (converted)) | IC50 ([5]; read-out: IC50) | inhibition [6] | inhibition [7] | other results
1 | N#CC1=C(N)OC2=C(C(=O)CCC2)C1c1ccccc1F (stereo unspecified) | inactive | inactive | > 316 µM |  |  |  | 
2 | N#CC1=C(N)OC2=C(C1)C(=O)CC(c1ccccc1)C2 (stereo unspecified) | inactive | inactive | > 316 µM |  |  |  | 
3 | NC(=O)C1=C(N)OC2=C(C(=O)CC(c3ccccc3)C2)C1c1ccccc1 (stereo unspecified) |  |  |  | > 100 µM | inactive | inactive | pIC50 [5]: < 4
4 | N#CC1=C(N)OC2=C(C(=O)O[C@H](c3ccccc3)C2)[C@@H]1c1ccccc1 (relative stereo) | inactive | inactive | > 316 µM | > 300 µM |  |  | 
5 | N#CC1=C(N)OC2=C(C(=O)N[C@H](c3ccccc3)C2)[C@@H]1c1ccccc1 (relative stereo) | inactive | inactive | > 316 µM | > 300 µM |  |  | 
6 | N#CC1=C(N)OC2=C(C(=O)N[C@@H](c3ccccc3)C2)[C@@H]1c1ccccc1 (relative stereo) | inactive | inactive | > 316 µM | > 300 µM |  |  | 
7 | CC1CC(=O)C2=C(C1)OC(N)=C(C#N)C2c1ccc2c(c1)OCO2 (stereo unspecified) | inactive | inactive | > 316 µM |  |  |  | 
8 | N#CC1=COC2=C(C(=O)CC(c3ccccc3)C2)C1c1ccccc1 (stereo unspecified) |  |  |  | > 100 µM | inactive | inactive | pIC50 [5]: < 4
9 | CCO/C=N/C1=C(C#N)C(c2ccccc2)C2=C(CC(c3ccccc3)CC2=O)O1 (stereo unspecified) |  |  |  | > 1000 µM |  |  | pIC50 [5]: < 3; inhibition [8]: inactive; inhibition [9]: inactive
10 | N#CC1=C(N)OC2=C(C(=O)O[C@@H](c3ccccc3)C2)[C@@H]1c1ccccc1 (relative stereo) | inactive | inactive | > 316 µM | > 300 µM |  |  | 
11 | CC(C)(C)OC(=O)C1=C(N)OC2=C(C(=O)CC(c3ccccc3)C2)C1c1ccccc1 (stereo unspecified) |  |  | > 158 µM | > 75 µM |  |  | inhibition [10]: inactive; inhibition [11]: inactive
12 | CC(=O)NC1=C(C#N)C(c2ccccc2)C2=C(CC(c3ccccc3)CC2=O)O1 (stereo unspecified) |  |  |  | > 100 µM | inactive | inactive | pIC50 [5]: < 4
13 | COC(=O)C1=C(N)OC2=C(C(=O)CC(c3ccccc3)C2)C1c1ccccc1 (stereo unspecified) | inactive | inactive | > 316 µM | > 300 µM |  |  | 
14 | NC1=CC(c2ccccc2)C2=C(CC(c3ccccc3)CC2=O)O1 (stereo unspecified) |  |  |  | > 100 µM | inactive | inactive | pIC50 [5]: < 4

Further lines, with some results ahead:

Row | inhibition [1] | inhibition [4] | IC50 ([5]; read-out: pIC50 (converted)) | IC50 ([5]; read-out: IC50) | inhibition [6] | inhibition [7] | Structure (SMILES) | other results
15 | inactive | inactive |  |  |  |  | COc1ccc(C2C(C#N)=C(N)OC3=C2C(=O)CC(c2cccc4ccccc24)C3)cc1 (stereo unspecified) | half-life [2]: 30 min; Drug uptake [3]: < 10 ng/g
16 | inactive | inactive |  | 3.2 µM |  |  | COc1ccc(C2C(C#N)=C(N)OC3=C2C(=O)CC(c2ccc4ccccc4c2)C3)cc1 (stereo unspecified) | 
17 |  |  | 4.79 µM | 5.1 µM | inactive | inactive | COc1ccc(C2C(C#N)=C(N)OC3=C2C(=O)CC(Cc2ccccc2)C3)cc1 (stereo unspecified) | 
18 |  |  | 6.31 µM | 3.8 µM |  |  | N#CC1=C(N)OC2=C(C(=O)CC(c3ccccc3)C2)C1c1ccccc1 (stereo unspecified) | inhibition [8]: inactive; inhibition [9]: inactive
19 |  |  | 0.339 µM | 0.43 µM | inactive | inactive | CC1C(C#N)=C(N)OC2=C1C(=O)CC(c1cccc3ccccc13)C2 (stereo unspecified) | 
20 | inactive | inactive |  |  |  |  | CC1C(C#N)=C(N)OC2=C1C(=O)CC(c1ccccc1)C2 (stereo unspecified) | 
21 |  |  |  |  | inactive | inactive | N#CC1=C(N)OC2=C(C(=O)CC(c3ccccc3)C2)C1c1ccccc1F (stereo unspecified) | 
